Compound activity deposited in PubChem by several laboratories.
Shown are actives, neighbours in structure and some others; about 3.7% of the full set was active somewhere.
INS promoter inh = TRM-6 insulin promoter activity inhibition; inhibition, % at 2 µM; actives 0.9% (n = 130,000); TRM-6 cells (human fetal islet line), insulin promoter-eGFP reporter, imaging; reporter expression induced with tamoxifen;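 active = inhibition above the mean plus 3 SD, with well images judged a real hit on visual review, cut at about 60% in these data, passing the limit was not always enough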
BB579 growth dn = chemicals that inhibit yeast BB579 growth in restrictive medium (lifespan-shortening candidates); actives 0.51% (n = 140,000); inhibition, % at 10 µM; S. cerevisiae BB579 growth, OD615, 48 h;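 active = inhibition above a set limit, 3 SD over the mean compound inhibition, cut at about 44% in these data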
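test system = yeast BB579 (DeaD) | buffer or medium = restrictive CSMM-D medium | doses = single compound dose of 10 µM, 0.25% DMSO final | times = 4 h preincubation and 48 h exposure at 30 °C | technique = culture absorbance at 615 nm | benchmarks = amphotericin B 10 µg/mL, positive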
Yeast lifespan up = yeast lifespan extension; S. cerevisiae growth with nicotinamide, OD615; deaD strain in restrictive glucose medium; inhibition of the nicotinamide effect, % at 10 µM; actives 0.68% (n = 130,000);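 active = inhibition above a set limit, placed 3 SD over the median of all compounds, cut at about 26% in these data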
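assay system = DeaD-strain S. cerevisiae | measured by = absorbance at 615 nm | probe or stimulus = nicotinamide 1.5 mM | buffer or medium = CSMM-D glucose medium, restrictive | times = 48 h at 30 °C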
RAM network inh = blocks the yeast RAM network; actives 1.8% (n = 190,000); AID 868; inhibition, % at 50 µM; S. cerevisiae dse1pr::URA3 reporter, 5-FOA growth OD615, 2 d; analog-sensitive cbk1-as2 kinase mutant strain;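 active = inhibition above a set limit, 3 SD over mean compound inhibition, cut at about 8.4% in these data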;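 note: inhibition rescues growth on 5-FOA so higher OD means more RAM inhibition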
HMGR II inh = blocks class II HMG-CoA reductase of Enterococcus faecalis; actives 0.41% (n = 190,000); inhibition, % at 10 µM; purified E. faecalis HMGR, NADPH absorbance 340 nm kinetic;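 active = inhibition above a set limit, the median over all tested compounds plus 3 SD, cut at about 9.5% in these data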;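 note: enzyme runs in reverse so mevalonate oxidation gives rising NADPH absorbance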
A number is an active result; - = inactive; ? = inconclusive; . = not tested or not shown.

SMILES | INS promoter inh | BB579 growth dn | Yeast lifespan up | RAM network inh | HMGR II inh
CSc1ccc(OC2CCCCC2NS(=O)(=O)c2ccc(Cl)cc2)cc1 (stereo not given) | 100.0 | - | - | - | -
COc1ccccc1NC(=O)Nc1ccc(Cl)c(S(=O)(=O)Nc2ccccc2OC)c1 | - | - | - | 8.4 | -
O=C(CCSCCc1ccccn1)Nc1cccc([N+](=O)[O-])c1 | - | . | . | - | -
N#CC(C#N)=CC1=C2OC(c3ccccc3)=CC(c3ccccc3)=C2CCC1 | - | - | - | 10 | -
COc1cc(Sc2ccc(C)cc2)c(OC)cc1N | - | - | - | 11 | -
CC(C)n1c(O)c(N=NC(=O)C2COc3ccccc3O2)c2ccccc21 (stereo not given) | . | . | . | - | -
CCC(=O)Oc1c(S(=O)(=O)c2ccc(C)cc2)c(C)nn1C(C)(C)C | . | - | - | - | -
CCN(CC)c1ccc(/C=N/NC(=O)CCC(=O)NCc2ccccc2)c(O)c1 | - | - | - | - | -
O=C(CSc1nnc(-c2ccccc2)c(-c2ccccc2)n1)NC1CCS(=O)(=O)C1 (stereo not given) | . | . | . | - | -
CCO/C=C1\C(=O)N(c2ccccc2)C(=O)c2ccccc21 | - | - | - | - | -
O=C(COc1ccccc1C(=O)Nc1ccccc1)c1ccc(Br)cc1 | . | . | . | - | 10
Cc1ccc(NS(=O)(=O)c2ccc3c(c2)NC(=O)CC(=O)N3)cc1C | ? | . | . | - | 9.9
CCOc1cc(/C=N/NC(=O)c2ccc(-c3csc(Nc4ccc(C)cc4)n3)cc2)ccc1OCC(=O)O | - | . | . | 8.9 | -
Cc1nc2ccccc2n1-c1ccccc1 | . | - | 54 | - | -
CCOc1ccc(CNC(=O)CCn2c(=O)oc3ccccc32)cc1 | - | - | - | - | -
CCCCSc1nnc(-c2ccccc2NC(C)=O)c(=O)[nH]1 | . | . | . | - | -
CCCCOC(=O)Sc1nc2ccccc2o1 | - | 100 | - | - | -
CCC1C(=O)N=C(SCC(=O)NC2CCCCC2)NC1=O (stereo not given) | . | . | . | - | -
Cc1cccc(N(C(=O)c2csnn2)C(C(=O)NC(C)(C)C)c2cccs2)c1 (stereo not given) | - | - | - | - | -
CCCCN(CCCC)S(=O)(=O)c1c(C)[nH]c(=O)[nH]c1=O | 73 | . | . | - | -
CCCCNC(=S)N/N=C/C1=CCC2CC1C2(C)C (stereo not given) | - | - | - | 8.6 | -
COc1ccc(N(CC(=O)Nc2ccccc2C(=O)O)S(=O)(=O)c2ccc(C)c([N+](=O)[O-])c2)cc1 | . | . | . | - | -
FC(F)(F)c1ccc(Cl)c(N/N=C/c2ccc(N3CCOCC3)s2)c1 | - | - | - | - | -
CC1(C)CC(=O)C2=C(C1)N=C1SCCC(=O)N1C2c1cccc([N+](=O)[O-])c1 (stereo not given) | . | . | . | - | -
Cc1cnc(NC(=O)c2cc3ccccc3o2)s1 | . | . | . | - | 29.7
SMILES | INS promoter inh | BB579 growth dn | Yeast lifespan up | RAM network inh | HMGR II inh
O=Cc1cccn1-c1nccc(-c2ccco2)n1 | . | . | . | - | -
CCCCCCN(C(=O)CCCCCN1C(=O)NC(c2ccc(-c3ccccc3)cc2)C(C(=O)OCc2ccccc2)=C1C)C(C(=O)NCCCC)c1ccc(O)cc1 (stereo not given) | - | - | - | - | -
CCC(NC(=O)NCc1ccccc1)(C(F)(F)F)C(F)(F)F | 71.4 | - | - | - | -
CCNC(=S)N(CCc1c(C)[nH]c2ccc(C)cc12)Cc1cccs1 | - | . | . | - | -
COC(=O)C1=C(C)NC(=O)NC1c1ccc(N2CCC(c3ccccc3)=N2)cc1 (stereo not given) | . | . | . | - | -
CCOC(=O)CCSc1nc(-c2ccc3c(c2)OCO3)cc(C(F)(F)F)c1C#N | - | - | - | 11 | -
CN(C)CCCN=Cc1c(O)n(Cc2ccc3c(c2)OCO3)c(=O)c2ccccc12 | . | . | . | - | -
Cc1ccc(S(=O)(=O)NC(N)=NCCc2ccc(Cl)cc2)cc1C | - | - | - | - | -
Cc1nc2c3cc(F)ccc3n(Cc3ccc(F)cc3)c2s1 | 77 | - | - | - | -
CC1=NN(Cc2ccccc2)C(=O)C1C(c1ccccc1)C(C#N)C#N (stereo not given) | - | - | 38 | - | -
COc1ccc(C2CC3(CC(C)(C)NC(=S)N3)Oc3cc(O)cc(C)c32)cc1 (stereo not given) | - | - | - | 9.7 | -
COCCNCC(=O)N1CCCCCC1 | - | . | . | - | -
COc1ccc(OC)c(NC(=O)COC(=O)/C=C/c2ccccc2Cl)c1 | . | - | - | 10 | -
COc1ccc(NC(=O)COc2nc3ccccc3nc2N2CCOCC2)c(OC)c1 | . | . | . | - | -
CS(=O)(=O)N1CCN(C(=O)c2ccccc2F)CC1 | - | 50 | - | - | -
O=c1[nH]c(=O)n(Cc2ccco2)c2c1C(C(F)(F)F)(C(F)(F)F)N=C(c1ccc(F)cc1)N2 | - | - | - | 8.8 | -
CCOc1cc(/C=N/Nc2cccc(C(=O)O)c2)ccc1OC(=O)c1ccccc1 | - | . | . | - | -
O=CNC(=O)c1ccccc1C(=O)O | - | - | - | - | -
O=c1c2ccccc2c(C=Nc2cccc(S(=O)(=O)NCc3ccco3)c2)c(O)n1-c1ccc(Cl)cn1 | . | - | - | 8.6 | -
O=C(CCCSc1ccccc1)Nc1nc(-c2ccccn2)cs1 | - | 57 | - | - | -
O=C(CCn1cnnn1)Nc1ccc(Cl)c(Cl)c1 | - | . | . | - | 14
O=C(NCCCN1CCN(c2ccccc2F)CC1)Nc1ccccc1[N+](=O)[O-] | 78 | . | . | - | -
COc1ccc(NC(=O)CSc2nnc(COc3ccccc3)n2Cc2ccco2)cc1OC | - | - | - | 9.9 | -
CC(C)(C)N/N=C/c1c(O)n(-c2ccc(Cl)cn2)c(=O)c2ccccc12 | - | - | - | 8.5 | -
CCc1ccc(CNC(=O)Cn2nc(-c3ccccc3)ccc2=O)cc1 | - | . | . | - | -
SMILES | INS promoter inh | BB579 growth dn | Yeast lifespan up | RAM network inh | HMGR II inh
CC(C)C(=O)Nc1ccc(NC(=O)c2cc3ccccc3o2)cc1 | - | - | - | - | -
O=C(C1=C[C@@H](c2ccc(Br)cc2)C[C@@H](OCCCCO)O1)N1CCN(Cc2ccccc2)CC1 | . | . | . | - | -
O=C(CN1C(=O)CSc2ccccc21)Nc1ccc2c(c1)OCCO2 | - | - | - | - | -
Cc1cc(C)c2c(c1)-c1c(ssc1=S)C(C)(C)N2C(=O)CN1C(=O)c2ccccc2C1=O | - | - | - | 11 | -
COc1ccc(CNC(=O)C(c2ccc(C)o2)N(C(=O)c2csnn2)c2ccc(C(C)C)cc2)cc1 (stereo not given) | - | - | - | - | -
O=[N+]([O-])c1cc(/C=N/O)ccc1Sc1ccccc1 | - | 78.6 | - | - | -
Cc1cccc(-c2noc(CN(C)S(=O)(=O)c3cc(Cl)ccc3Cl)n2)c1 | - | - | - | 8.6 | -
COc1ccc(-n2c(C)c(C(C)=O)c3cc(OCC(N)=O)ccc32)cc1 | . | . | . | 8.8 | -
CCN(CC)N=Nc1ccc(S(N)(=O)=O)cc1 | . | . | . | - | 10
O=C1CC(N(C(=O)c2ccco2)c2cccc(Cl)c2)C(=O)N1c1cccc(Cl)c1 (stereo not given) | . | - | - | - | -
Cc1[nH]c2ccccc2c1C(=O)COC(=O)c1ccc2c(=O)n3c(nc2c1)CCC3 | . | . | . | 9.1 | -
COc1cccc(NC(=S)N(Cc2cccc(Br)c2)CC2CCC(C(=O)O)CC2)c1 (stereo not given) | . | . | . | - | -
CCOc1ccccc1OCCCC(=O)Nc1sccc1C(N)=O | - | - | - | - | -
